Measured values as given in ChEMBL document CHEMBL1125148, “(R)-4-oxo-5-phosphononorvaline: a new competitive glutamate antagonist at the NMDA receptor complex” (J Med Chem, 1990).

Tests used:
[1] = In vitro binding affinity towards N-methyl-D-aspartate glutamate receptor of the glutamate receptor using [3H]CPP as radioligand in rat cerebral cortical membranes.; format: cell membranes, Membrane
Procedure, shortened: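 Rat brain membranes incubated with 10 nM [3H]CPP across a range of unlabeled antagonist concentrations. Specific binding was measured by centrifugation assay and expressed as percent inhibition versus concentration.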

[2] = molecular target: Glutamate receptor ionotropic, kainate 3 (Rattus norvegicus, UniProt P42264); experiment: Binding affinity towards Ionotropic glutamate receptor kainate using [3H]-kainic acid as radioligand; Inactive
Chain of Glutamate receptor ionotropic, kainate 3 (P42264 whole entry): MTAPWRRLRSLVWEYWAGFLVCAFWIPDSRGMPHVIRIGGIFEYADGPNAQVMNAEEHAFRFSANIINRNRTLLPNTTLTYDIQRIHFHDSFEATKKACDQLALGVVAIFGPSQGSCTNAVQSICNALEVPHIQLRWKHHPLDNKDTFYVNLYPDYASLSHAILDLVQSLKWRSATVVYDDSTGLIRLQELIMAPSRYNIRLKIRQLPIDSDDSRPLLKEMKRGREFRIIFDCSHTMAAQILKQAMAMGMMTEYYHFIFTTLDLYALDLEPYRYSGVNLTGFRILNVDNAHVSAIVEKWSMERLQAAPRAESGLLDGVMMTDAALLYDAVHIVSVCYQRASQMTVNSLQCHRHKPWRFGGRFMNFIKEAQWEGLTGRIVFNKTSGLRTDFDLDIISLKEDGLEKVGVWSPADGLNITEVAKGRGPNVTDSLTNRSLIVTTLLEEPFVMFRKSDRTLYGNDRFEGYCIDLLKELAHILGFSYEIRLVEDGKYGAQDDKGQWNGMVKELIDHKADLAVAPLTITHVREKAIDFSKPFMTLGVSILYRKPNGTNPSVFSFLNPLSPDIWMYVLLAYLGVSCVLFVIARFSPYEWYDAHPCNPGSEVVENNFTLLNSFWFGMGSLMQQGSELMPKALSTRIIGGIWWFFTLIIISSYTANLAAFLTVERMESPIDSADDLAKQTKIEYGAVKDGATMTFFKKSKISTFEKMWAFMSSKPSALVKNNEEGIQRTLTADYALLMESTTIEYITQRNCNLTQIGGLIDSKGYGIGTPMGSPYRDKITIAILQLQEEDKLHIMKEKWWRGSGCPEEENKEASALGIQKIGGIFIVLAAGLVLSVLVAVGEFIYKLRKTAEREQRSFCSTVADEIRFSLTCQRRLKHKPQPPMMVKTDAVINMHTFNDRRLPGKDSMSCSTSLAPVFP

Rattus norvegicus = species on record: Rattus norvegicus; experiment: Percent inhibition of glutamate activity against cGMP was determined; format: functional
Glutamate receptor 1 = Glutamate receptor 1 (Rattus norvegicus, UniProt P19490); experiment: Binding affinity towards AMPA receptor using [3H]AMPA as radioligand; Inactive
Chain of Glutamate receptor 1 (P19490 whole entry): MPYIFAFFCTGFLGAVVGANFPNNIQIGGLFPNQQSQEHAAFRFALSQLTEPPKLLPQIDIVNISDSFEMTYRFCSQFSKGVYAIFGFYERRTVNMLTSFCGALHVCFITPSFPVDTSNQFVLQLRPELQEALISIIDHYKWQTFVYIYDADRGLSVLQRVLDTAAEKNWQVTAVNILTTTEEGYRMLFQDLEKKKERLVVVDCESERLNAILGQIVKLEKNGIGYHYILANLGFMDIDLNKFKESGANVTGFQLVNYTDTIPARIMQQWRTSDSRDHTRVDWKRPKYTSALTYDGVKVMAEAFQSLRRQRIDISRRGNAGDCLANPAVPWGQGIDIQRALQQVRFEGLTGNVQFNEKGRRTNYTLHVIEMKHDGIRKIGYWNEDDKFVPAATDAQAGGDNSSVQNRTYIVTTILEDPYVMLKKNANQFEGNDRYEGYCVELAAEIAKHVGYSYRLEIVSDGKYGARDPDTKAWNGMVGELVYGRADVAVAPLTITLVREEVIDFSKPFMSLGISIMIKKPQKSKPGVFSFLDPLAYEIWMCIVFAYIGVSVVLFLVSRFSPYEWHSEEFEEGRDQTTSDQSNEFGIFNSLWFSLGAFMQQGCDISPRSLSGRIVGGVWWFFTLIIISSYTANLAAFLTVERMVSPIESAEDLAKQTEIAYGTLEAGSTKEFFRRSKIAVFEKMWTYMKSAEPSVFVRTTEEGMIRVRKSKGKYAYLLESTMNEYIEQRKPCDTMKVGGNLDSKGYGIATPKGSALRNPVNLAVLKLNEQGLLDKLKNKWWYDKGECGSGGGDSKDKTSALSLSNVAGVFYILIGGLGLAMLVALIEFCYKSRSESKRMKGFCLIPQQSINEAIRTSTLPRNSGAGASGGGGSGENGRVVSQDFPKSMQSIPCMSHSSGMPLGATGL

| Compound | Ki [1] [µM] | Ki [2] [µM] | IC50 (Rattus norvegicus) [µM] | Ki (Glutamate receptor 1) [µM] |
| --- | --- | --- | --- | --- |
| O=C(O)[C@@H]1C[C@H](CP(=O)(O)O)CCN1 [SELFOTEL] | 0.099 | > 100 | 1.1 | > 100 |
| N[C@H](CC(=O)CP(=O)(O)O)C(=O)O | 0.109 | > 100 | 5.9 | > 100 |
| O=C(O)C1CN(CCCP(=O)(O)O)CCN1 (stereo not given) | 0.131 | > 100 | 0.8 | > 100 |
| NC(CCCCCP(=O)(O)O)C(=O)O (stereo not given) [AP-7] | 0.73 | > 100 | 14.1 | > 100 |
| NC(CCCP(=O)(O)O)C(=O)O (stereo not given) | 0.176 | > 100 | 5.5 | > 100 |
